Measurements taken from PubChem BioAssay.
Inconclusive results are not listed. Calls of active or inactive are those of the source.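 How the source made its calls, unless noted: active means cell viability at or below a set limit in both duplicate runs, the limit being the all-compound median minus 4 SD (cut at about 23% in these data, passing the limit was not always enough); inconclusive means no clear call, values can overlap the other calls; inactive means the rest.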

Assays:
[1] = S. cerevisiae growth inhibition in permissive medium (OD615), pilot counter-assay for S. cerevisiae lifespan shortening project, permissive growth control (AID 705;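 active means growth inhibition above 25% in both replicates, a cutoff set 3 SD above the mean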); settings: OD615, 24 h, at 10 µM, active compounds read high
Summary of the method: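 Timing: 24 h exposure, 30 °C / Material: Saccharomyces cerevisiae strain carrying genetically modified DeaD replicative-lifespan system / Signal: OD at 615 nm / Compound: 10 µM single dose, 0.25% DMSO / Medium: SC raffinose/galactose permissive medium / Evaluation: reduction in yeast growth (OD615)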

[2] = S. cerevisiae growth inhibition in restrictive medium, OD615, pilot screen, restrictive growth control, yeast lifespan reduction project (AID 706;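 active means growth inhibition above a set limit, 3 SD over mean compound inhibition, in both replicates, cut at about 43% in these data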;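 further: modified DeaD lifespan yeast strain shifted to restrictive glucose medium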); settings: OD615, 48 h, at 10 µM, active compounds read high
Summary of the method: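 System: Engineered S. cerevisiae DeaD strain | Detection: OD615 | Buffer or medium: CSMM-D glucose medium | Doses: 10 µM compound, 0.25% DMSO | Timing: 4 h pre-growth plus 48 h compound exposure, 30 °C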

[3] = doxorubicin toxicity protection in MRP-1 cells – H69AR cells, CellTiter-Glo, duplicate, MRP-1 activator project, pilot screen (AID 807;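 active means viability increase at or above a cutoff of the median across tested compounds plus 3 SD, cut at about 8.5% in these data, passing the limit was not always enough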;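 further: compound pretreatment 18-22 h then 72 h combined with doxorubicin; 0% = doxorubicin alone and 100% = vehicle without doxorubicin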); settings: H69AR viability with doxorubicin, CellTiter-Glo luminescence; at 10 µM; active compounds read high
[4] = viability of HCT116 without oncogenic beta-catenin – human colon tumor cells, pilot screen (AID 823); settings: HCT116 beta-catenin knockout viability, CellTiter-Glo, 60 h; at 10 µM; active compounds read low;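 further: 0% = wells killed by 20 µM Hyamine and 100% = untreated DMSO cell wells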
[5] = viability of PTEN-null HCT116 cells – cell-based, HCT116 clonal line, CellTiter-Glo, pilot screen (AID 824;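 active means viability at or below 27.92% in each of two runs, the all-compound median minus 4 SD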;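 further: 0% = 20 µM Hyamine control and 100% = vehicle cell control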); settings: HCT116 PTEN-deleted viability, 60 h, at 10 µM, active compounds read low
[6] = RAM pathway blockade in budding yeast – dse1pr::URA3 reporter, 5-FOA selection, pilot screen (AID 869;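 active means inhibition over a set limit, the all-compound mean plus 3 SD, in both replicate runs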;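 further: 0% = DMSO wells with no growth and 100% = 10 µM 1-NA-PP1 with full growth; RAM network block rescues cells from 5-FOA so hits raise OD615 growth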); settings: S. cerevisiae dse1pr::URA3 5-FOA growth, OD615, 2 d; at 10 µM; active compounds read high; strain carries analog-sensitive mutant Cbk1 kinase
[7] = RAM signaling pathway blockade in yeast – S. cerevisiae, Pdr1DBD-CYC8 efflux-inhibited sensitized strain, primary screen (AID 1298;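 active means RAM network inhibition above 8.4% in each of two replicates, 3 SD over the compound average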;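 further: 0% = DMSO untreated cells without growth and 100% = 10 µM 1-NA-PP1 full growth; higher means more yeast growth rescued from 5-FOA killing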); settings: S. cerevisiae cbk1-as DSE1-URA3 strain, 5-FOA growth OD615, 2 d; at 50 µM; active compounds read high

CCCCN1C(=O)C(O)(CC(=O)c2ccccc2OC)c2ccccc21 (configuration not stated)
inactive: growth inhibition [1] -13.7% | growth inhibition [2] -5.6% | viability increase [3] -3.31% | viability [4] 79.6% | viability [5] 89.5% | inhibition [6] 1.89% | RAM network inhibition [7] 2.02%

Cc1ccc2c(c1)C(c1ccccc1)N(C(=O)C(C)C)CC(=O)N2 (configuration not stated)
inactive: growth inhibition [1] -14.9% | growth inhibition [2] -15.6% | viability increase [3] -1.2% | viability [4] 102% | viability [5] 92.1% | inhibition [6] 1.64% | RAM network inhibition [7] 4.21%

COc1ccc(C)cc1NC(=O)Cn1cnc2sc(C)c(S(=O)(=O)N3CCOCC3)c2c1=O
inactive: growth inhibition [1] 4.46% | growth inhibition [2] 4.67% | viability increase [3] -1.23% | viability [4] 102% | viability [5] 99.3% | inhibition [6] 2.75% | RAM network inhibition [7] 9.74%

O=C1C(C=NCc2ccco2)=C(O)c2ccccc21
inactive: growth inhibition [1] -0.635% | growth inhibition [2] -1.76% | viability increase [3] -3.09% | viability [4] 82.1% | viability [5] 89.9% | inhibition [6] 0.74% | RAM network inhibition [7] -0.41%

COc1ccc(S(=O)(=O)Nc2cc(Cl)ccc2OC)cc1
inactive: growth inhibition [1] -12.3% | growth inhibition [2] -21.9% | viability increase [3] -6.67% | inhibition [6] 0.78% | RAM network inhibition [7] 6.09%
active: viability [4] 16.5% | viability [5] 17.1%

Cc1cccc(NC(=O)NCCN2C(=O)C3C4C=CC(C4)C3C2=O)c1 (configuration not stated)
inactive: growth inhibition [1] -11.4% | growth inhibition [2] 8.84% | viability increase [3] -1.25% | viability [4] 104% | viability [5] 96.4% | inhibition [6] 1.83% | RAM network inhibition [7] 0.37%

CC(=O)Nc1cc(-c2nn3c(C)nnc3s2)ccc1C
inactive: growth inhibition [1] 3.93% | growth inhibition [2] 1.4% | viability increase [3] -0.1% | viability [4] 98.7% | viability [5] 90.3% | inhibition [6] 3.41% | RAM network inhibition [7] 3.72%

Cc1cc(C)n2nc(Nc3ccccc3)cc2n1
inactive: growth inhibition [1] -3.93% | growth inhibition [2] -10.7% | viability increase [3] -4.34% | viability [4] 90.1% | viability [5] 89.7% | inhibition [6] 1.97% | RAM network inhibition [7] 4.89%

COc1ccccc1NC(=O)CSc1nc(O)cc(=O)n1-c1ccccc1OC
inactive: growth inhibition [1] -0.915% | growth inhibition [2] -0.015% | viability increase [3] 0.76% | viability [4] 100% | viability [5] 100% | inhibition [6] 0.485% | RAM network inhibition [7] 3.1%

CN(C)C(=O)c1nnc(Cc2ccc(Cl)cc2)o1
inactive: growth inhibition [1] -8.24% | growth inhibition [2] 7.88% | viability increase [3] 2.17% | viability [4] 98.5% | viability [5] 108% | inhibition [6] 0.31% | RAM network inhibition [7] 7.05%

CCN(CC)c1cc(C)c2cc(NC(=O)CNC(C)=O)ccc2n1
inactive: growth inhibition [1] -10.4% | growth inhibition [2] -8.29% | viability increase [3] -2.37% | viability [4] 90% | viability [5] 91.1% | inhibition [6] 1.11% | RAM network inhibition [7] 2.59%

CCc1c(C)nc(SCC(=O)Nc2ccc(Br)cc2)[nH]c1=O
inactive: growth inhibition [1] -11.9% | growth inhibition [2] 0.39% | viability increase [3] 1.64% | viability [4] 98.3% | viability [5] 103% | inhibition [6] 1.89% | RAM network inhibition [7] 3.9%

CCOC(=O)Cc1csc(NC(=O)Nc2ccccc2)n1
inactive: growth inhibition [1] -11.8% | growth inhibition [2] -12.1% | viability increase [3] -0.81% | viability [4] 53.2% | viability [5] 53.2% | inhibition [6] 0.665% | RAM network inhibition [7] 4.19%

CCN(CC)S(=O)(=O)c1ccc(C(=O)OCC(=O)N2CCN(C(=O)c3ccco3)CC2)cc1
inactive: growth inhibition [1] -8.4% | growth inhibition [2] -3.91% | viability increase [3] 0.34% | viability [4] 89.7% | viability [5] 93.6% | inhibition [6] 1.86% | RAM network inhibition [7] 1.24%

CCC(C)NC(=O)C1CN(S(=O)(=O)c2ccccc2)CCN1S(=O)(=O)c1ccccc1 (configuration not stated)
inactive: growth inhibition [1] 10.9% | growth inhibition [2] -6.21% | viability increase [3] -2.53% | viability [4] 97.3% | viability [5] 92.9% | inhibition [6] 0.14% | RAM network inhibition [7] 0.57%

COc1ccc(-c2c(C)oc3c(CN4CCN(C)CC4)c(O)ccc3c2=O)cc1
inactive: growth inhibition [1] -13.2% | growth inhibition [2] -13.7% | viability increase [3] -8.83% | viability [4] 106% | viability [5] 96.5% | inhibition [6] 0.58% | RAM network inhibition [7] -0.85%
